Data on one molecule can be found in ChEMBL document CHEMBL4014338, “Discovery of Small Molecules as Multi-Toll-like Receptor Agonists with Proinflammatory and Anticancer Activities” (J Med Chem, 2017).

Each structure is given as a SMILES string. pEC50, pIC50: −log10 of the molar value.

In experiment [1] the target is Toll-like receptor 3/8/9 (Homo sapiens) (UniProt O15455+Q9NR96+Q9NR97). In words: Agonist activity at TLR3/TLR8/TLR9 in human THP1 cells assessed as increase in IL-8 mRNA level after 12 hrs by qRT-PCR method. In kind it is cell-based. A digest of the protocol: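 THP-1 cells (1.5 × 10^6/well) differentiated with PMA (20 nM) for 2 days, then 24 h in fresh RPMI 1640; nonadherent cells removed. Treated with indicated compound concentrations for 12 h, washed with PBS, and mRNA measured by qRT-PCR. Expressed as fold change versus untreated control, poly I:C (5 μg/mL) as reference. Mean ± SD of three independent experiments.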

The target in experiment [2] is Toll-like receptor 5 (Homo sapiens, UniProt O60602). The experiment can be described thus: Agonist activity at human TLR5 expressed in HEK293 cells assessed as induction of NF-kB activation-mediated SEAP production after 24 hrs by HTS assay. The experiment is classed as cell-based. A digest of the protocol:
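Stable HEK293 lines expressing a single hTLR plus a SEAP reporter, grown in DMEM/10% FBS with selective antibiotics. Seeded at 5 × 10^4 cells/well for 24 h at 37 °C, then treated 24 h. Supernatant mixed with QUANTI-Blue, 1 h at 37 °C, OD 620 nm. Cognate agonists: Pam3CSK4 (TLR2), poly I:C (TLR3), LPS (TLR4), FLA-BS (TLR5), R848 (TLR7). EC50 as mean ± SD.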

Experiment [3] concerns HMEC. In words: Antiproliferative activity against HMEC after 24 hrs by WST1 assay. Conditions: Homo sapiens. In kind it is cell-based. A digest of the protocol: (§1)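 Cells seeded at 5 × 10^3/well and left 24 h, then given a concentration series for 24, 48 or 72 h. WST-1 reagent added and incubated at 37 °C for 30 min–2 h until color change; absorbance 450 nm. Growth inhibition = (1 − [sample − background]/[control − background]) × 100. IC50 mean ± SD, three cell preparations.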
(In general: Tetrazolium assays rely on reduction of a dye to a coloured formazan, in cell work by metabolically active cells.)

For experiment [4], the system named is HeLa. In words: Cell cycle arrest in human HeLa cells assessed as accumulation at S phase at 30 uM after 24 hrs by propidium iodide staining based flow cytometry (reference value: 31%). The experiment is classed as functional.
In experiment [5] the test system is HeLa. The experiment can be described thus: Antiproliferative activity against human HeLa cells after 24 hrs by WST1 assay. In kind it is functional, cell-based. A digest of the protocol:
as §1

In experiment [6] the target is T1, Toll-like receptor 9 (Homo sapiens, UniProt Q9NR96).
T1 sequence (Q9NR96 whole entry): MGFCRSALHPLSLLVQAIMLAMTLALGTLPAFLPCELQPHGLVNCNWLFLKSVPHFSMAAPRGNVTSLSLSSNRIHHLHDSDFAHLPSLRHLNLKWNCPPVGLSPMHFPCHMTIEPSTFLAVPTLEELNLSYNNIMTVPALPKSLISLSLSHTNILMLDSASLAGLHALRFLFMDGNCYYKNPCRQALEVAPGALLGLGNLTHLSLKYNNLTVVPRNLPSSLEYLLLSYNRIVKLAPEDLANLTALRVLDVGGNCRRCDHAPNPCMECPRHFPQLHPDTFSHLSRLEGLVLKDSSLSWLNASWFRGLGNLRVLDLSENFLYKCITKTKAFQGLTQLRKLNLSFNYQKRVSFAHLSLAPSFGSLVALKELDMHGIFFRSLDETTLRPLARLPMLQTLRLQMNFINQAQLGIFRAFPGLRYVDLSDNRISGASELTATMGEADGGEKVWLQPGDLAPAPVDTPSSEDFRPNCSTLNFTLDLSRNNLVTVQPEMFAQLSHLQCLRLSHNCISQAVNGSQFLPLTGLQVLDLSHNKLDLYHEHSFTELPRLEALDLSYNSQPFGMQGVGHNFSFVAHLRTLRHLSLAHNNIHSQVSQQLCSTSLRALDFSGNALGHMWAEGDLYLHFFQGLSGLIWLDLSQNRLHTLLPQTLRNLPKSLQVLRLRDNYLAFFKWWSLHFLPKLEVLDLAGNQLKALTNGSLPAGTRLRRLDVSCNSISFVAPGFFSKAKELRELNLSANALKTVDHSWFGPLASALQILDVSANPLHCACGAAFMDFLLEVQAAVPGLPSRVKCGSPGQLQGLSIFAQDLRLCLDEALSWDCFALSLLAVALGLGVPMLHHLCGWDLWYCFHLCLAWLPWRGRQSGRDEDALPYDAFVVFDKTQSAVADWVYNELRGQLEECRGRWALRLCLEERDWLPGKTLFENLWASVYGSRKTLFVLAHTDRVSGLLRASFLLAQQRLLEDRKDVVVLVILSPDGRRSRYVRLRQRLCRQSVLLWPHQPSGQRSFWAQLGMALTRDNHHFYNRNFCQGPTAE
The experiment can be described thus: Agonist activity at human TLR9 expressed in HEK293 cells assessed as induction of NF-kB activation-mediated SEAP production after 24 hrs by HTS assay. The experiment is classed as cell-based. In a few lines: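 HEK293 cells stably expressing human TLR8 or TLR9 plus an NF-κB-inducible SEAP reporter, seeded at 5 × 10^4 cells/well for 24 h, then treated for 24 h. Supernatant incubated with QUANTI-Blue at 37 °C for 1 h and OD read at 620 nm. Positive controls were R848 (TLR8) and ODN2006 (TLR9). EC50 reported as mean ± SD.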

In experiment [7] the test system is HeLa. The experiment can be described thus: Cell cycle arrest in human HeLa cells assessed as accumulation at G0/G1 phase at 30 uM after 24 hrs by propidium iodide staining based flow cytometry (reference value: 52%). The experiment is classed as functional.

Toll-like receptor 3/8/9 (Homo sapiens), sequence (O15455 whole entry, looked up, one chain of several): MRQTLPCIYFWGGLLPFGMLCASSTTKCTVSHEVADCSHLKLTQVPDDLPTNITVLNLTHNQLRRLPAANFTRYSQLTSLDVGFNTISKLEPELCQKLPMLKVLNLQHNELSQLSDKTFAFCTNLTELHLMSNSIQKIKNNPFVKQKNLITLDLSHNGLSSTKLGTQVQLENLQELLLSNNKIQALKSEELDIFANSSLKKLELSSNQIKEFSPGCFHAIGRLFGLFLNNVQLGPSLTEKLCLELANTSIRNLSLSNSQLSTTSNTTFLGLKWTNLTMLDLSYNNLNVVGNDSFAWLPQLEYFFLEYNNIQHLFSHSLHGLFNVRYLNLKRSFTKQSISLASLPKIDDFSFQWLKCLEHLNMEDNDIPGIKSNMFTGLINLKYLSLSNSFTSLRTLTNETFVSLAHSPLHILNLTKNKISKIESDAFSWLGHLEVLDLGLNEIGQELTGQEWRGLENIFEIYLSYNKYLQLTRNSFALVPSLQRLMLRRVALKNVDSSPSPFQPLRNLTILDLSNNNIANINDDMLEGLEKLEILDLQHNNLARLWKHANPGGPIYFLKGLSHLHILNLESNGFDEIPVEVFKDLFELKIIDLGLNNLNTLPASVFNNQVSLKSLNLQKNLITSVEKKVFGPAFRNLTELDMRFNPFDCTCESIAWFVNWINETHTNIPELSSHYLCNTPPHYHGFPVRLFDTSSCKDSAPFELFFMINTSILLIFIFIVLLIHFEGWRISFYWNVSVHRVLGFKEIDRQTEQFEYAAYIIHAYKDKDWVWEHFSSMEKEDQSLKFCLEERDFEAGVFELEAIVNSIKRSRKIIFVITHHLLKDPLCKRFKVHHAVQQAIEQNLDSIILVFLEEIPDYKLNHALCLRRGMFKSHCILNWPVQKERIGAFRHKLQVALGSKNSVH
Toll-like receptor 3/8/9 (Homo sapiens), sequence (Q9NR97 whole entry, looked up, one chain of several): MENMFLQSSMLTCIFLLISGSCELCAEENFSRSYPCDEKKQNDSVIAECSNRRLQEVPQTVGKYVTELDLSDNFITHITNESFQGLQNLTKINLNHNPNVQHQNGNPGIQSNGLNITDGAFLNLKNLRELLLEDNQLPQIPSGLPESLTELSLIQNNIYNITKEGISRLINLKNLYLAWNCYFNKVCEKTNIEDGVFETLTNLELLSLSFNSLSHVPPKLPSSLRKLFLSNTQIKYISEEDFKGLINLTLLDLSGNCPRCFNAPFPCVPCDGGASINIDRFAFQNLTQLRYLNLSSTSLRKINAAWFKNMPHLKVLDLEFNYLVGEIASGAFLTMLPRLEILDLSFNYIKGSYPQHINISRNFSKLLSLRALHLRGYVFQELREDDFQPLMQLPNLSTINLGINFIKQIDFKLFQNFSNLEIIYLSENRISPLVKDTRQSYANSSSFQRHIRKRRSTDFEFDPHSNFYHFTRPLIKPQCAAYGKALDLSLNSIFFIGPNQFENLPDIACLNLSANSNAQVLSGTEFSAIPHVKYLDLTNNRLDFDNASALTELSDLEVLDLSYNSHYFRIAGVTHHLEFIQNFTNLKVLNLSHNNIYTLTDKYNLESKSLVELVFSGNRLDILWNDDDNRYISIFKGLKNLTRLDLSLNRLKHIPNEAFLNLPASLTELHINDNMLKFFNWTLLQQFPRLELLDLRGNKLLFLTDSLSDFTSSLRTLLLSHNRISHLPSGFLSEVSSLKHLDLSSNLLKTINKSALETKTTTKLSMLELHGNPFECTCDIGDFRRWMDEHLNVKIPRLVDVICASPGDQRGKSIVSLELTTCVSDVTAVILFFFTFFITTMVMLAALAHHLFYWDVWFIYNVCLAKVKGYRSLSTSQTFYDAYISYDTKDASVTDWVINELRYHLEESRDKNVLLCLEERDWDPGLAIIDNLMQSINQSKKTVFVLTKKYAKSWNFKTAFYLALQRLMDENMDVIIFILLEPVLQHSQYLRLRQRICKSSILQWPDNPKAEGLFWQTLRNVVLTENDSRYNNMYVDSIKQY
Toll-like receptor 5, sequence (O60602 whole entry): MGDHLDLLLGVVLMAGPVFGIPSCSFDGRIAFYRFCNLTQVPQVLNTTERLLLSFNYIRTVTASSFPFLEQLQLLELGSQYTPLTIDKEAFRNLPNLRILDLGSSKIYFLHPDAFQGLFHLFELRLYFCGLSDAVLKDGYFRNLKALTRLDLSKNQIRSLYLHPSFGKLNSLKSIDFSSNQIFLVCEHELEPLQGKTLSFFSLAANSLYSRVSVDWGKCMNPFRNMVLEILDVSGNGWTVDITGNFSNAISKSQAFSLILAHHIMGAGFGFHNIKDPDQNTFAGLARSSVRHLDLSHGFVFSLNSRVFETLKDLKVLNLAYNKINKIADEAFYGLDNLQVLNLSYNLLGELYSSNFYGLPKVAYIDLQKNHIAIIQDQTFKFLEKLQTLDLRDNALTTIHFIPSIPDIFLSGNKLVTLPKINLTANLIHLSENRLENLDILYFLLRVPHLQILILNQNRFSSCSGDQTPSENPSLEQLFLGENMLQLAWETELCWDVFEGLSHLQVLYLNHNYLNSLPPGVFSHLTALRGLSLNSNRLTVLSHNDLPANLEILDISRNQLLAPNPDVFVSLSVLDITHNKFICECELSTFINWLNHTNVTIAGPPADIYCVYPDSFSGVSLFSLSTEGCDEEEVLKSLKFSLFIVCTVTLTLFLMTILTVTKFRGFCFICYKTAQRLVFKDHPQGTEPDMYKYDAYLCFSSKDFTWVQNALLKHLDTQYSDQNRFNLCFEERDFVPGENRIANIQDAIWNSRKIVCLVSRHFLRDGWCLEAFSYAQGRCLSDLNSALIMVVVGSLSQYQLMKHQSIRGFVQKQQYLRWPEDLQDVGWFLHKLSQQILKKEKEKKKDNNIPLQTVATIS

One may read the pEC50 as the EC50 on a negative log10 scale, so that one unit is a factor of ten. Broadly, the pIC50 is −log10 of the IC50, conventionally taken in molar units. For `O=[N+]([O-])c1ccc(COc2cc3c(cc2OCc2ccc([N+](=O)[O-])cc2)OC2(C=C3)CCOCC2)cc1`, the Activity result in experiment [1] is “Dose-dependent effect”; in experiment [4], 39%; in experiment [5] it was “Dose-dependent effect”; in experiment [7], 41%. The pEC50 is below 4.00 in experiment [2] and 5.25 in experiment [6]. The pIC50 in experiment [3] is below 4.00; in experiment [5], 4.41.
